Laboratory results taken from ChEMBL document CHEMBL1155758, “Heliotropium huascoense resin exudate: chemical constituents and defensive properties” (J Nat Prod, 2001).
Calls of active or inactive are those of the source. The rule behind the calls is not given here.

Assays:
[1] = system: Leptinotarsa decemlineata; test: Antifeedant activity against Leptinotarsa decemlineata adults by no-choice test; assay type: functional, organism-based
[2] = system: Leptinotarsa decemlineata; test: Insecticidal activity against Leptinotarsa decemlineata adults assessed as mortality at 10 ug/insect dosed in to hemolymph injection after 72 hrs; assay type: functional
Method in brief: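 Adult Colorado potato beetles, 20 per compound, each injected into the hemolymph with 10 µg of compound dissolved in DMSO. Mortality was scored for up to 3 days after injection. Percent mortality was analysed with contingency tables and corrected by Abbott's formula.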

[3] = system: Leptinotarsa decemlineata; test: Antifeedant activity against Leptinotarsa decemlineata adults by choice test; assay type: functional, organism-based
Method in brief: (§1)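 Choice feeding bioassay using adult beetles, newly emerged fifth-instar larvae or apterous adult aphids. Percent feeding inhibition (FI) and percent settling inhibition (SI) were calculated as previously described. Compounds giving FR/SI > 50% were taken into a dose-response test, with EC50 (dose giving 50% feeding reduction) obtained by linear regression of %FR or %SI on log dose.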

[4] = system: Leptinotarsa decemlineata; test: Antifeedant activity against Leptinotarsa decemlineata adults at 50 ug/cm'2 by choice test; assay type: functional; method in brief: as §1
Spodoptera littoralis [5] = test: Antifeedant activity against fifth instar Spodoptera littoralis L6 larvae; assay type: functional, organism-based; method in brief: as §1
Spodoptera littoralis [6] = test: Antifeedant activity against fifth instar Spodoptera littoralis L6 larvae assessed as food consumption at 20 ug/insect, po relative to control; assay type: functional
Method in brief: (§2)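 Larval consumption and biomass gain were expressed as % of control. Significance versus control was tested at p < 0.05 with LSD. A second ANCOVA was run on biomass gain with food consumption as covariate to detect postingestive effects.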

Spodoptera littoralis [7] = test: Antifeedant activity against fifth instar Spodoptera littoralis L6 larvae at 50 ug/cm'2; assay type: functional; method in brief: as §1
Myzus persicae = test: Antifeedant activity against Myzus persicae apterous adults; assay type: functional, organism-based; method in brief: as §1
[8] = system: Leptinotarsa decemlineata; test: Antifeedant activity against Leptinotarsa decemlineata adults at 50 ug/cm'2 by no-choice test; assay type: functional
Spodoptera littoralis [9] = test: Antifeedant activity against fifth instar Spodoptera littoralis L6 larvae assessed as weight gain at 20 ug/insect, po relative to control; assay type: functional; method in brief: as §2
Aspergillus niger = test: Antifungal activity against Aspergillus niger assessed as inhibition of mycelial growth at 0.5 mg/mL; assay type: functional; settings: read-out: GI
Method in brief: (§3)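 Single-dose test at 0.5 mg/mL against the plant pathogens; activity estimated as percent mycelial growth inhibition.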

Fusarium verticillioides = test: Antifungal activity against Fusarium moniliforme assessed as inhibition of mycelial growth at 0.5 mg/mL; assay type: functional; settings: read-out: GI; method in brief: as §3
Spodoptera littoralis [10] = test: Antifeedant activity against fifth instar Spodoptera littoralis L6 larvae at 100 ug/cm'2; assay type: functional; method in brief: as §1

SMILES	EC50 [1] [ug.cm'-2]	Activity [2] [%]	EC50 [3] [ug.cm'-2]	Activity [4] [%]	EC50 (Spodoptera littoralis [5]) [ug.cm'-2]	Activity (Spodoptera littoralis [6]) [%]	Activity (Spodoptera littoralis [7]) [%]	Activity (Myzus persicae)	Activity [8] [%]	Activity (Spodoptera littoralis [9]) [%]	inhibition of growth at 500 µg/mL (Aspergillus niger) [%]	inhibition of growth at 500 µg/mL (Fusarium verticillioides) [%]	Activity (Spodoptera littoralis [10]) [%]
C[C@@H]1CC[C@@H]2C(C)(C)C[C@]3(C)CC=C[C@]123 [SILPHINENE]	2.7	24	0.27	–	–	–	–	–	–	–	–	–	–
COC(=O)c1ccc(OC)c(C[C@@H]2C(C)(C)C(=O)C=C[C@@]2(C)O)c1	24.19	0	50	55.4	17.4	75.9	71.8	inactive	81.82	66.1	–	–	–
COc1ccc(C(=O)O)cc1C[C@@H]1C(C)(C)C(=O)C=C[C@@]1(C)O (relative stereo)	50	0	> 50	37	> 100	113.1	0	inactive	56.1	126.2	–	–	–
COC(=O)c1ccc2c(c1)C[C@@]1(O2)[C@@H](C)CC[C@@H](O)C1(C)C [FILIFOLINOL]	> 50	20	> 50	16.82	> 100	120.2	–	inactive	42.4	120.9	36	61	34.6
